What was measured:
[1] = molecular target: Serine/threonine-protein kinase 26 (Homo sapiens) (UniProt Q9P289); assay: Inhibition of MST4 assessed as residual activity at 10 uM by Cherenkov counting relative to control in presence of 20 uM ATP
[2] = molecular target: T1, Dual specificity tyrosine-phosphorylation-regulated kinase 2 (Homo sapiens) (UniProt Q92630); assay: Inhibition of DYRK2 assessed as residual activity at 10 uM by Cherenkov counting relative to control in presence of 50 uM ATP
T1 sequence (whole entry): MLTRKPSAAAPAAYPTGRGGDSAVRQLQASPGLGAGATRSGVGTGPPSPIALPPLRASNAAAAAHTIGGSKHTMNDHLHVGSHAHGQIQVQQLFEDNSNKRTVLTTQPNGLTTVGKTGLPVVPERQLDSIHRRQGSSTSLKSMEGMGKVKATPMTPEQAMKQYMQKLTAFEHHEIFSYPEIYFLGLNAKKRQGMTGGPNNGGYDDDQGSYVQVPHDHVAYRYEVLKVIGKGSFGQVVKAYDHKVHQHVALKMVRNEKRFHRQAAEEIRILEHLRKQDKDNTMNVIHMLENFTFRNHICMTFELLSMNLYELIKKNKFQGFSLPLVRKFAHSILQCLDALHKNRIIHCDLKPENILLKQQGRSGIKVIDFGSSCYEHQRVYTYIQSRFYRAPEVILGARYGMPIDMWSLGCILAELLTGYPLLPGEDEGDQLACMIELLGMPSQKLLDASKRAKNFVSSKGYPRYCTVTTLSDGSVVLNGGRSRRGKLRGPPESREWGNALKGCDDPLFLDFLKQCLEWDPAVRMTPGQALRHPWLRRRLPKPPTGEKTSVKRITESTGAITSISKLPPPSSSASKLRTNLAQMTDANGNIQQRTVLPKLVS
Procedure, shortened: (§1)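 Single-point profiling at 10 µM in a panel of 78 protein kinases. Kinase activity is expressed as a percentage relative to control assays without compound.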

[3] = molecular target: Dual specificity tyrosine-phosphorylation-regulated kinase 1A (Homo sapiens) (UniProt Q13627); assay: Inhibition of DYRK1A assessed as residual activity at 10 uM by Cherenkov counting relative to control in presence of 50 uM ATP; procedure, shortened: as §1
[4] = molecular target: Glycogen synthase kinase-3 beta (Homo sapiens) (UniProt P49841); assay: Inhibition of GSK3-beta assessed as residual activity at 10 uM by Cherenkov counting relative to control in presence of 5 uM ATP; procedure, shortened: as §1
[5] = molecular target: Serine/threonine-protein kinase pim-2 (Homo sapiens) (UniProt Q9P1W9); assay: Inhibition of PIM2 assessed as residual activity at 10 uM by Cherenkov counting relative to control in presence of 5 uM ATP
[6] = molecular target: Ribosomal protein S6 kinase beta-1 (Homo sapiens) (UniProt P23443); assay: Inhibition of S6K1 assessed as residual activity at 10 uM by Cherenkov counting relative to control in presence of 20 uM ATP
Procedure, shortened: (§2)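 Single-concentration profiling at 10 μM in a 78-kinase panel. Kinase activity is expressed as a percentage of control assays run without compound.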

[7] = molecular target: T2, Serine/threonine-protein kinase TBK1 (Homo sapiens) (UniProt Q9UHD2); assay: Inhibition of TBK1 assessed as residual activity at 10 uM by Cherenkov counting relative to control in presence of 50 uM ATP; procedure, shortened: as §2
T2 sequence (whole entry): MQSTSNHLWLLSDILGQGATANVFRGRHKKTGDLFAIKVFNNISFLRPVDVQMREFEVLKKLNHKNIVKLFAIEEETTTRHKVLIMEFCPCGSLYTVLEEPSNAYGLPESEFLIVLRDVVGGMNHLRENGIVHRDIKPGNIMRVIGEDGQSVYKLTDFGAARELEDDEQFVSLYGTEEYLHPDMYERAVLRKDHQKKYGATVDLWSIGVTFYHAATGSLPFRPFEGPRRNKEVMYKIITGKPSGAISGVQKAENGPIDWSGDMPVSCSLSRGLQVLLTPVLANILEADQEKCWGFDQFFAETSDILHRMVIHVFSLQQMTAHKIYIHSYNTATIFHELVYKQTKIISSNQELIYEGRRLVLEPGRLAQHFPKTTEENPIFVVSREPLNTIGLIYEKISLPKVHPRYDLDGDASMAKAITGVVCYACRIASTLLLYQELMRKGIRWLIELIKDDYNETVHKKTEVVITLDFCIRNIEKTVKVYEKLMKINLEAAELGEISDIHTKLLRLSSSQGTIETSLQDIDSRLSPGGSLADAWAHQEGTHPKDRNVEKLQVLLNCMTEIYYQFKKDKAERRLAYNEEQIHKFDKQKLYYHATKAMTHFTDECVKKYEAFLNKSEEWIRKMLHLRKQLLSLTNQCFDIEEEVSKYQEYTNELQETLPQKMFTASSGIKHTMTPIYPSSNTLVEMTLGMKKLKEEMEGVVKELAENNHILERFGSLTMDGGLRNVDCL

[8] = molecular target: Rho-associated protein kinase 2 (Homo sapiens) (UniProt O75116); assay: Inhibition of ROCK2 assessed as residual activity at 10 uM by Cherenkov counting relative to control in presence of 20 uM ATP; procedure, shortened: as §2
[9] = Inhibition of VEGFR assessed as residual activity at 0.1 uM by Cherenkov counting relative to control in presence of 20 uM ATP
Procedure, shortened: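 Single-concentration screen at 0.1 μM in a 76-kinase panel. ATP for each kinase was set near its Km for ATP. Residual activity is given as a percentage of control assays without compound, mean of n = 3 ± SD.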

[10] = molecular target: T3, Serine/threonine-protein kinase 3 (Homo sapiens) (UniProt Q13188); assay: Inhibition of MST2 assessed as residual activity at 0.1 uM by Cherenkov counting relative to control in presence of 20 uM ATP
T3 sequence (whole entry): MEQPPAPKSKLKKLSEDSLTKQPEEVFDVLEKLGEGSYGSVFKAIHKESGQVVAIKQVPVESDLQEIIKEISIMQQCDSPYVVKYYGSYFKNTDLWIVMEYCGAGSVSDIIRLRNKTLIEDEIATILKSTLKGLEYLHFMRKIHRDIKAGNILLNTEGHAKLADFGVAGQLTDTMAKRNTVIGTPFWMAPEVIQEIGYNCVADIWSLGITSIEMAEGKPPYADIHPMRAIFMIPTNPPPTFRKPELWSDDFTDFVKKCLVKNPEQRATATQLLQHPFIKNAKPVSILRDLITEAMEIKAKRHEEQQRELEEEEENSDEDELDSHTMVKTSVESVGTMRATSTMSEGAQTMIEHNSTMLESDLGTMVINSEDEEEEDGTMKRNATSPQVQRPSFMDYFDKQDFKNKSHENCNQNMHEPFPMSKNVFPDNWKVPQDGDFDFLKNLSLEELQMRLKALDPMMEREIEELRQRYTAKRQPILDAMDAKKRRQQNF
Procedure, shortened: (§3)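 Single-concentration selectivity screen at 0.1 μM against a panel of 76 protein kinases. Each kinase was run at an ATP level approximating its Km for ATP. Output is mean residual activity as % of the control assay without compound, n = 3 ± SD.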

[11] = molecular target: Dual specificity mitogen-activated protein kinase kinase 1 (Homo sapiens) (UniProt Q02750); assay: Inhibition of MKK1 assessed as residual activity at 0.1 uM by Cherenkov counting relative to control in presence of 5 uM ATP; procedure, shortened: as §3
Sequence of Dual specificity mitogen-activated protein kinase kinase 1 (Homo sapiens) (Q02750 whole entry): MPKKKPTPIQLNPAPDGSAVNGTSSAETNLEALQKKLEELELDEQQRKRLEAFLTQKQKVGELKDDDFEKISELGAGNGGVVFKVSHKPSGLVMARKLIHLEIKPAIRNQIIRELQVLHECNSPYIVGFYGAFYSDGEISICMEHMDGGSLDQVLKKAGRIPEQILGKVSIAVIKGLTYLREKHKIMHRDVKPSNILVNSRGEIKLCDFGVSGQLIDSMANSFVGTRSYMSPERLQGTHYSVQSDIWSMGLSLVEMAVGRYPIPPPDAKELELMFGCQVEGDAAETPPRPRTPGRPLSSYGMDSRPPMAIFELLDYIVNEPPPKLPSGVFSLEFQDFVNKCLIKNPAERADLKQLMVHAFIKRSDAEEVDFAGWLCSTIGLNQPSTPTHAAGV

Sequence of Serine/threonine-protein kinase pim-2 (Homo sapiens) (Q9P1W9 whole entry, looked up): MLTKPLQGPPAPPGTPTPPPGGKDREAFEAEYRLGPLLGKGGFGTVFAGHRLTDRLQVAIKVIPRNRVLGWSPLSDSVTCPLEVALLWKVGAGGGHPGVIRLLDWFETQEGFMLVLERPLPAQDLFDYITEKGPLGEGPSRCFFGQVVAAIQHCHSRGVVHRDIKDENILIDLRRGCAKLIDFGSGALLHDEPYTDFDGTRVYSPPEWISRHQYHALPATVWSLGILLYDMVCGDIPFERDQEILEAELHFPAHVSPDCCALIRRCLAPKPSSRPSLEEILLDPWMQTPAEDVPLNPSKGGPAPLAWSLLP
Sequence of Rho-associated protein kinase 2 (Homo sapiens) (O75116 whole entry, looked up): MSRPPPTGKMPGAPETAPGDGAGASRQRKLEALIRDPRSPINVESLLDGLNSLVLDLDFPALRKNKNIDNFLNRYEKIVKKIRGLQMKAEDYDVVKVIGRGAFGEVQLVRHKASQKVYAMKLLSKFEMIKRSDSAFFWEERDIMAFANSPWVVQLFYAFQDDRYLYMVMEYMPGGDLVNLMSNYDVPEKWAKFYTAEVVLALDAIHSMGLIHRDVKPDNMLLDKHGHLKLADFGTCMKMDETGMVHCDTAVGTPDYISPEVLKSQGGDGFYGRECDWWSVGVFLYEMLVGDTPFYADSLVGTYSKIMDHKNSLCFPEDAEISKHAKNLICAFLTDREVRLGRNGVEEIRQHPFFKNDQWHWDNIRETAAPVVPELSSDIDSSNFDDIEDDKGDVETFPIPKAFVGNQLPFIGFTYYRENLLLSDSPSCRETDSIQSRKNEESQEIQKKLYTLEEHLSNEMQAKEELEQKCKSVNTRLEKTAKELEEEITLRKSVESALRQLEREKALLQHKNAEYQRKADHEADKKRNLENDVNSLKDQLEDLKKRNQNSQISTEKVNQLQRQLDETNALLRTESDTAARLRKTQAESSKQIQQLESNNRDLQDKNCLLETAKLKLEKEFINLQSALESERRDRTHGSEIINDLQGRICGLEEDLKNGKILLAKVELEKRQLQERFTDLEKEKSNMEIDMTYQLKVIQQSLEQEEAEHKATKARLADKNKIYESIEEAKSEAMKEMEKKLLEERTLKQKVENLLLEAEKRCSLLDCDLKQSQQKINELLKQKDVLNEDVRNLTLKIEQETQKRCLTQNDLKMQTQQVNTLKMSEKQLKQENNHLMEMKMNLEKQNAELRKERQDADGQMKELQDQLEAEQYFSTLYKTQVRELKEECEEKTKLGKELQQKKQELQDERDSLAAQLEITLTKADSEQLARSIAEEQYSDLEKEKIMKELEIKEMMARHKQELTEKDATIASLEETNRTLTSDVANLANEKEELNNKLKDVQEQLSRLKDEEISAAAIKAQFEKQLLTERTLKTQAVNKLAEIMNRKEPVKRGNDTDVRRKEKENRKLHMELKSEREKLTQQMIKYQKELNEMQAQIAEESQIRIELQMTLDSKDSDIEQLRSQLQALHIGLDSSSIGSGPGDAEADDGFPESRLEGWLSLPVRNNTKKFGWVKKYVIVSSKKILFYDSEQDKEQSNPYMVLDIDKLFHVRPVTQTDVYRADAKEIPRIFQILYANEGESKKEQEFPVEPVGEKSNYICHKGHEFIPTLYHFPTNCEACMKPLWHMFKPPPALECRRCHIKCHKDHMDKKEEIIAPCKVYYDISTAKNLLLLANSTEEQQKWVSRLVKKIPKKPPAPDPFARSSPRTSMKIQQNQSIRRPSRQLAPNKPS
Sequence of Serine/threonine-protein kinase 26 (Homo sapiens) (Q9P289 2-416 limits assumed): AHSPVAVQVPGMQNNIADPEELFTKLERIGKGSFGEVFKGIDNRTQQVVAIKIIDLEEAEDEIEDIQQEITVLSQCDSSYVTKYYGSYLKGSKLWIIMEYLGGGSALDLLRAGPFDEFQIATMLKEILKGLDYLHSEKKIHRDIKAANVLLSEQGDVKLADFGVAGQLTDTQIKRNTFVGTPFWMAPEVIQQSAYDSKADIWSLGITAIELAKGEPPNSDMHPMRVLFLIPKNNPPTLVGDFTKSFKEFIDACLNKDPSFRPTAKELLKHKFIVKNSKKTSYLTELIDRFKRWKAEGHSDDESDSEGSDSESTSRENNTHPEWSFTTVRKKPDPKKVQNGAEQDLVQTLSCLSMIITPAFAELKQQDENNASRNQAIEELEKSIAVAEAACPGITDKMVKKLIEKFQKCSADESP
Sequence of Ribosomal protein S6 kinase beta-1 (Homo sapiens) (P23443 whole entry, looked up): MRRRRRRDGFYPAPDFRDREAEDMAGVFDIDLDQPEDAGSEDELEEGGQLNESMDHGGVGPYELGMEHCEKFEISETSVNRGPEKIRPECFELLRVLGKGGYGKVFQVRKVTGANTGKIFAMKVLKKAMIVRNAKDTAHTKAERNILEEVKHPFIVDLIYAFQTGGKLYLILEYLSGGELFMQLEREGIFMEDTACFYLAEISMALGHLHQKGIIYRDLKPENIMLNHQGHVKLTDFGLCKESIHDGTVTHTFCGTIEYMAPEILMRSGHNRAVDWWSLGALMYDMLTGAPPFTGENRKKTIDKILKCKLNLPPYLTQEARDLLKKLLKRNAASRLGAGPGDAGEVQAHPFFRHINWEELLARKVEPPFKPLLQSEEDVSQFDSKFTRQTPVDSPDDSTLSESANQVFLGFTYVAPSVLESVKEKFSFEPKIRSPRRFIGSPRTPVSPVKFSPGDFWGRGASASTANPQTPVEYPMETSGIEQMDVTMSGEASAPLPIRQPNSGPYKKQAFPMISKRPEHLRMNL
Sequence of Glycogen synthase kinase-3 beta (Homo sapiens) (P49841 whole entry, looked up): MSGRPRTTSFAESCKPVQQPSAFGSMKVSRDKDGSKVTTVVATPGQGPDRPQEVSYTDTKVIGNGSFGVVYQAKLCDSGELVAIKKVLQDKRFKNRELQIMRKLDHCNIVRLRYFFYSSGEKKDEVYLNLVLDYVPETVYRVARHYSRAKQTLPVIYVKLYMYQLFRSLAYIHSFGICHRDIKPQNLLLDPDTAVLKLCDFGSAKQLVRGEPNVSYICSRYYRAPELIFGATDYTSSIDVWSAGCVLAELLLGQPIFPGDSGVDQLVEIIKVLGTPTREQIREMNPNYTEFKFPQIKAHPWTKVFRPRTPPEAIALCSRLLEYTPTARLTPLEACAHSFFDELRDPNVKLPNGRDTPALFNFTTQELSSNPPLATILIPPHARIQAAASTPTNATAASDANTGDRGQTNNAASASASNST

Activity [1] | Activity [2] | Activity [3] | Activity [4] | Activity [5] | Activity [6] | Activity [7] | Activity [8] | Activity [9] | Activity [10] | Activity [11] | Compound
88% | 101% | 100% | 75% | 105% | 89% | 90% | 76% |  |  |  | CC(C)c1onc(-c2ccc(F)cc2)c1-c1ccncc1
102% | 104% | 95% | 85% | 96% | 98% | 80% | 77% |  |  |  | CC(C)c1noc(-c2ccc(F)cc2)c1-c1ccncc1
 |  |  |  |  |  |  |  | 33% | 97% | 27% | COc1ccc(/C=C/C(=O)Nc2cc(-c3[nH]c(SC)nc3-c3ccc(F)cc3)ccn2)c(OC)c1
 |  |  |  |  |  |  |  | 46% | 112% | 18% | COc1ccc(/C=C/C(=O)Nc2cc(-c3[nH]c([S+](C)[O-])nc3-c3ccc(F)cc3)ccn2)c(OC)c1 (configuration not stated)

Source: ChEMBL document CHEMBL1155278, “3,4-Diaryl-isoxazoles and -imidazoles as potent dual inhibitors of p38alpha mitogen activated protein kinase and casein kinase 1delta” (J Med Chem, 2009)
